# Measured values published in ChEMBL document CHEMBL4422698, “Wortmannin and Wortmannine Analogues from an Undescribed Niesslia sp” (2019).
# The source made the active and inactive calls. The rule behind the calls is not given here.
# How the values were obtained:
# Cryptococcus neoformans [1] = experiment: Antifungal activity against Cryptococcus neoformans H99 assessed as zone of inhibition at 50 ug/disk by disk diffusion method; format: functional; conditions: for inhibition zone (IZ): var grubii H99; for zone of inhibition at 50 µg/disc: var grubii H99, read-out: IZ
# Summary of the method: (§1)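 Agar disk diffusion zone-of-inhibition assay on C. albicans ATCC 10231, C. neoformans H99 and S. aureus ATCC 43330, run per NCCLS recommendations. Compound applied at 50 μg/disk, amphotericin B control at 25 μg/disk. Inhibition zone diameter recorded in mm.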
# Candida albicans [2] = experiment: Antifungal activity against Candida albicans ATCC 10231 assessed as zone of inhibition at 50 ug/disk by disk diffusion method; format: functional; conditions: for zone of inhibition at 50 µg/disc: read-out: IZ; summary of the method: as §1
# Staphylococcus aureus = experiment: Antibacterial activity against Staphylococcus aureus ATCC 43330 assessed as zone of inhibition at 50 ug/disk by disk diffusion method; format: functional, organism-based; summary of the method: as §1
# Aspergillus fumigatus = experiment: Antifungal activity against Aspergillus fumigatus measured after 48 hrs by broth microdilution method; format: functional
# Summary of the method: (§2)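 NCCLS serial broth microdilution in RPMI-1640 with 0.165 M MOPS, pH 7.0. Compounds dissolved in DMSO and serially diluted in the medium. MIC-50 taken spectrophotometrically as the lowest concentration giving 50% growth inhibition versus the untreated control. Read at 48 h for C. albicans and A. fumigatus, 72 h for C. neoformans.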
# Candida albicans [3] = experiment: Antifungal activity against Candida albicans ATCC 10231 measured after 48 hrs by broth microdilution method; format: functional; conditions: ATCC 10231, 48 h; summary of the method: as §2
# Cryptococcus neoformans [4] = experiment: Antifungal activity against Cryptococcus neoformans H99 measured after 72 hrs by broth microdilution method; format: functional; conditions: var grubii H99 ; summary of the method: as §2
# [5] = tested on: Schizosaccharomyces pombe; experiment: Ratio of MIC50 for Schizosaccharomyces pombe isolate MJ1682 harboring efflux mutant to MIC50 for Schizosaccharomyces pombe SAK1; format: functional
# Summary of the method: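 S. pombe efflux mutant MJ1682 (caf5::bsdR pap1-del pmd1-del mfs1-del bfr1-del) and wild-type SAK1 grown in YES medium for 72 h with serially diluted compound. Viability read on a plate reader with Alamar Blue, itraconazole as positive control. Ratio of the MIC50 of the mutant to that of the wild type.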
# Candida albicans [6] = experiment: Antifungal activity against Candida albicans ATCC 10231 at 25 uM measured after 24 hrs
# Cryptococcus neoformans [7] = experiment: Antifungal activity against Cryptococcus neoformans H99 assessed as zone of inhibition at 25 ug/disk by disk diffusion method; format: functional; conditions: var grubii H99, read-out: IZ; summary of the method: as §1
# Candida albicans [8] = experiment: Antifungal activity against Candida albicans ATCC 10231 assessed as zone of inhibition at 25 ug/disk by disk diffusion method; format: functional; conditions: read-out: IZ
SMILES,inhibition zone (IZ) (Cryptococcus neoformans [1]),inhibition zone (IZ) (Candida albicans [2]),inhibition zone (IZ) (Staphylococcus aureus),other results
COC[C@H]1OC(=O)[C@@H]2[C@H](O)NC(=O)[C@@]23C(=O)C2=C([C@H](OC(=O)C(C)C)C[C@]4(C)C(=O)CC[C@@H]24)[C@@]13C,inactive,inactive,inactive,
CCC(C)C(=O)O[C@@H]1C[C@]2(C)C(=O)CC[C@H]2C2=C1[C@@]1(C)[C@@H](COC)OC(=O)[C@@H]3[C@@H](O)NC(=O)[C@@]31C2=O (stereo not given in full),inactive,inactive,inactive,
CCC(C)C(=O)O[C@@H]1C[C@]2(C)C(=O)CC[C@H]2C2=C1[C@]1(C)c3c(coc3C2=O)C(=O)O[C@@H]1COC (stereo not given in full),,,inactive,zone of inhibition at 50 µg/disc (Cryptococcus neoformans [1]): 16 mm; zone of inhibition at 50 µg/disc (Candida albicans [2]): 25 mm; MIC50 (Aspergillus fumigatus): 200 µM; MIC50 (Candida albicans [3]): 200 µM; MIC50 (Cryptococcus neoformans [4]): 100 µM; Ratio [5]: 0.1; Activity (Candida albicans [6]): Active
C[C@@H]1[C@H](O)[C@@H](C)/C=C/C=C/C=C/C=C/C=C/C=C/C=C/[C@H](O[C@@H]2O[C@H](C)[C@@H](O)[C@H](N)[C@@H]2O)C[C@@H]2O[C@](O)(C[C@@H](O)C[C@@H](O)[C@H](O)CC[C@@H](O)C[C@@H](O)CC(=O)O[C@H]1C)C[C@H](O)[C@H]2C(=O)O [AMPHOTERICIN B],,,,zone of inhibition at 25 µg/disc (Cryptococcus neoformans [7]): 13 mm; zone of inhibition at 25 µg/disc (Candida albicans [8]): 10 mm
CCC(C)C(=O)O[C@@H]1C[C@]2(C)C(=O)CC[C@H]2C2=C1[C@@]1(C)[C@@H](COC)OC(=O)[C@@H]3[C@H](O)NC(=O)[C@@]31C2=O (stereo not given in full),inactive,inactive,inactive,
COC[C@H]1OC(=O)c2coc3c2[C@@]1(C)C1=C(C3=O)[C@@H]2CCC(=O)[C@@]2(C)C[C@H]1OC(=O)C(C)C,,,inactive,zone of inhibition at 50 µg/disc (Cryptococcus neoformans [1]): 13 mm; zone of inhibition at 50 µg/disc (Candida albicans [2]): 25 mm
COC[C@H]1OC(=O)[C@@H]2[C@@H](O)NC(=O)[C@@]23C(=O)C2=C([C@H](OC(=O)C(C)C)C[C@]4(C)C(=O)CC[C@@H]24)[C@@]13C,inactive,inactive,inactive,
